From PubChem BioAssay
RGS4 pot – RGS4 potentiation or activation; HEK293 M3R/inducible RGS4, carbachol calcium flux Fluo4; stronger effect = lower value; B-score at 10 µM; 0.92% of 310,000 active; AID 463111;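 active means B-score of the integrated calcium signal more than 4 SD below the library mean, with starting fluorescence not abnormally high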;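 further: negative B-score means reduced calcium response which marks RGS4 activation or potentiation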
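System – HEK293 FlpIn-TREx cells, stable M3R, doxycycline-inducible RGS4 · Reagent – ECmax carbachol challenge · Times – compound preincubation 20 min at room temperature before agonist · Technique – Fluo4 fluorescence kinetic imaging of calcium · Measure – B score of integrated Fluo4 ratio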
MrgX1 antag – human MrgX1 receptor antagonism, primary screen | B-score at 10 µM | MRGX1-HEK293 calcium flux, Fluo-4, BAM8-22 antagonism; stronger effect = lower value | Q96LB2 | 1.3% of 310,000 active;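 active means calcium-response B-score plate-corrected more than 3 library SD below zero, starting fluorescence within 5 deviations, no agonist response on first addition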;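 further: peak minus trough fluorescence over baseline after final BAM8-22 challenge near maximal dose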
Target sequence (Q96LB2 whole entry, looked up): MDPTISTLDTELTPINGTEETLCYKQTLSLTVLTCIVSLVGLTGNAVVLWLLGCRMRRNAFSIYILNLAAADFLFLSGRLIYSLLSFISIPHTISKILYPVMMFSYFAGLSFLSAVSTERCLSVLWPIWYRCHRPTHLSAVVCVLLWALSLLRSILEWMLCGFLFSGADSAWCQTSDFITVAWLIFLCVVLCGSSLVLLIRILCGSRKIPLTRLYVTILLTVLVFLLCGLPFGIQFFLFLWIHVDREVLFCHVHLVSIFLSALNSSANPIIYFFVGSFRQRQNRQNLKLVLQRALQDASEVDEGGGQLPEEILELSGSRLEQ
RGS4 inh – human RGS4 inhibition; HEK293 M3R/RGS4 inducible, Fluo-4 calcium flux; stronger effect = higher value; triggered by carbachol at its EC20; 0.45% of 310,000 active; B-score at 10 µM; AID 463165; P49798;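 active means B-score, a plate-corrected calcium signal, over three deviations above library mean, with baseline fluorescence within five deviations of library mean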;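 further: RGS4 expression induced by doxycycline in cells with stable M3 receptor; B-score is computed from the integrated fluorescence ratio over baseline after carbachol; higher B-score means a larger calcium signal and so more RGS4 inhibition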
Target sequence (P49798 whole entry, looked up): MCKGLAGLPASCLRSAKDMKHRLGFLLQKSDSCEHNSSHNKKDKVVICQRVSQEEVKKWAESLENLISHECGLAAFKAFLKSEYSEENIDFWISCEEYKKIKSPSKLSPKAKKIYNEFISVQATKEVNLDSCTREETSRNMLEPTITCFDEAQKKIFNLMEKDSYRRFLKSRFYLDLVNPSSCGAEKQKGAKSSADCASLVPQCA
MrgX1 allo act – allosterically activates human MrgX1 receptor signaling; Q96LB2; MrgX1-HEK293, Fluo-4 calcium flux, FDSS; stronger effect = higher value; B-score at 10 µM; 0.63% of 310,000 active;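 active means plate-corrected calcium response at least 3 library SD above typical, normal starting fluorescence, not activating the receptor alone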;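 further: compound read alongside a low EC10 to EC30 dose of BAM8-22 agonist; peak minus trough fluorescence over baseline measured at the second addition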
MrgX1 agonist – human MrgX1 receptor agonism, primary screen; MrgX1-HEK293 cells, Fluo-4 calcium fluorescence, agonist mode; stronger effect = higher value; B-score at 10 µM; 0.44% of 310,000 active; AID 588627;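 active means calcium response B-score plate-corrected fluorescence ratio at least 3 library SD, with starting fluorescence B-score inside 5 SD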
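Test system: HEK293 cells stably expressing human MrgX1 receptor; Input: fifteen thousand cells per well; Dosing: compound delivered in addition one of three; Schedule: overnight seeding, then 1 h dark dye loading; Technique: Fluo-4 NW calcium fluorescence; Measure: B-scored fluorescence response ratio; Controls: positive and negative controls per plate.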
RGS4 activ val – confirmation of RGS4 activators; shares compounds with RGS4 pot; HEK293 M3R/RGS4 inducible, carbachol calcium flux Fluo4; inhibition, % at 10 µM; 89% of 1,100 active;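 active means inhibition above 3 SD of the buffer control wells, cut at about 41% in these data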;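 further: signal is the integrated peak-minus-minimum Fluo4 fluorescence over baseline ratio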
RGS4 act ctr – counter-screen for RGS4 activators: effect in non-induced cells; shares compounds with RGS4 pot; HEK293 M3R non-induced RGS4, Fluo4 calcium flux; after carbachol challenge at its EC90; inhibition, % at 10 µM; 82% of 1,100 active; AID 602283;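 active means inhibition exceeding 3 SD of buffer-only control wells, cut at about 26% in these data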;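 further: percent drop in integrated peak-minus-baseline over baseline Fluo4 ratio after carbachol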
Active calls of the source: *; i = inactive; x = no result given. A selection: hits, their analogues and other compounds. The true share with any hit is near 3.5%.

SMILES	RGS4 pot	MrgX1 antag	RGS4 inh	MrgX1 allo act	MrgX1 agonist	RGS4 activ val	RGS4 act ctr
COc1cc(NC(=O)c2ccccc2-c2ccccc2)cc(OC)c1OC	i	i	i	i	i	x	x
CC(/C=N/n1c(-c2ccncc2)n[nH]c1=S)=C\c1ccco1	i	i	i	i	i	x	x
CN1CCN(C(=O)NC2CCCCC2)CC1	i	i	i	i	i	x	x
Cc1ccc(OS(=O)(=O)c2c(C)nn(C)c2Cl)c(C)c1	-9.9*	i	i	i	i	90*	93*
O=C1C2CSCN2C(=O)CN1CCCN1CCN(C(c2ccccc2)c2ccccc2)CC1 (centres undefined)	-8*	i	i	i	i	84*	34*
Nc1c(C=C2C=CC(=O)C=C2)c(=O)nc2sc(CC(=O)N3CCCC3)nn12	i	i	i	i	i	x	x
CCn1c(=NC(=O)c2cccc(N3C(=O)CCC3=O)c2)sc2c(C)ccc(OC)c21	-8.6*	i	i	i	i	68*	30*
CCn1c(SCC#N)nc2c(c1=O)C1(CCCC1)Cc1ccccc1-2	-10*	i	i	i	i	69*	84*
COC(=O)C1=C[C@@H](C(=O)OC)[C@@H]2C3=C(C(=O)[C@@]2(C)NC(=O)c2ccccc2)[C@H](c2ccccc2)n2c(=O)n(-c4ccccc4)c(=O)n2[C@@H]3C1	i	i	i	i	i	x	x
Cc1cnc(NC(=O)CSc2nc3ccccc3s2)s1	i	i	i	i	i	x	x
CC(=O)NC(=C(Cl)Cl)S(=O)(=O)c1ccccc1	i	i	i	i	i	x	x
CCN(CC)C1CCN(C(=O)c2cc(COc3cccc4cccnc34)on2)C1 (centres undefined)	-9.2*	x	i	x	x	90*	75*
CC1=C(C(=O)Nc2ccc(C(=O)NCCC(C)C)cc2)SCCO1	i	i	i	i	i	x	x
COc1ccc(NC(=O)c2ccc3ccccc3n2)cc1S(=O)(=O)N1CCCCC1	-8.6*	i	i	i	i	92*	49*
O=[N+]([O-])c1cccc(-c2ccc(/C=N/Nc3nc(N4CCCCC4)nc(N4CCCCC4)n3)o2)c1	-13*	i	i	i	i	81*	84*
CN1CC(=O)N2C(c3cccc([N+](=O)[O-])c3)c3[nH]c4ccccc4c3C[C@H]2C1=O (some centres undefined)	i	i	i	i	i	x	x
CCOC(=O)N1CCC(N2CCN(CCC(C)C)C(CCO)C2)CC1 (centres undefined)	-10*	i	i	i	i	78*	30*
O=C(OCC(=O)N1CCc2ccccc21)c1c2c(nc3ccccc13)CCCC2	-9.1*	i	i	i	i	80*	84*
COc1ccc(OC)c2sc(NC(=O)CCS(=O)(=O)c3ccccc3)nc12	i	i	i	i	i	x	x
Cc1ccc(NC2=NC3(CCCC3)N=C(N)N2)c(C)c1	i	i	i	i	i	x	x
CCOc1cc(/C=N/NC(=O)c2ccncc2)ccc1OC(=O)c1ccco1	i	i	i	i	i	x	x
Cc1cc(=O)n(C(NC(=O)c2ccccc2)C(=O)c2ccccc2)cn1 (centres undefined)	-9.2*	i	i	i	i	0	0
N#Cc1ccc(-c2nc3cc(Cl)ccc3c(=O)n2O)cc1	i	i	i	i	i	x	x
Cc1ccc(S(=O)(=O)Nc2cccc(-c3ccc(N4CCCCCC4)nn3)c2)cc1C	i	i	i	i	i	x	x
COc1ccccc1C(CNc1ncnc2sc(C)c(C)c12)N(C)C (centres undefined)	-11*	i	i	i	i	80*	42*
SMILES	RGS4 pot	MrgX1 antag	RGS4 inh	MrgX1 allo act	MrgX1 agonist	RGS4 activ val	RGS4 act ctr
CN1C2CCC1CC(NC(=O)CSc1ccc(Cl)cc1)C2 (centres undefined)	-9*	i	i	i	i	59*	0
Cc1ccc2nc(Cl)c3cc(C(=O)NCCCN4CCCC4)sc3c2c1	-7.6*	i	i	i	i	65*	40*
N#Cc1ccccc1NC(=O)C(=O)NCC1CCCN1S(=O)(=O)c1cccs1 (centres undefined)	i	i	i	i	i	x	x
COc1cccc(-c2nc3c(c(SCC(=O)N4CCOCC4)n2)Cc2c(CO)cnc(C)c2O3)c1	-8.1*	i	i	i	i	40*	84*
Cc1nc2nc(SCC(=O)NCCCN3CCCCCC3)nn2c(C)c1Cc1ccccc1Cl	-7.9*	i	i	i	i	82*	45*
COCCOC(=O)c1c(C)oc2ccc(OC(=O)c3ccc4c(c3)OCO4)cc12	-8.4*	i	i	i	i	90*	59*
CCNc1nc(NC(C)(C)C)nc(N2CCCC2)n1	-9*	i	i	i	i	82*	47*
CC1CCCN(C(=O)COC(=O)c2cc(-c3cccs3)nn2-c2ccccc2)C1 (centres undefined)	-10*	i	i	i	i	92*	70*
O=[N+]([O-])c1cc(-c2nnc(N3CCOCC3)c3ccccc23)ccc1N1CCOCC1	i	i	i	i	i	x	x
COc1cc(/C=N/NC(=O)Cc2ccccc2)ccc1Oc1ccc([N+](=O)[O-])cc1[N+](=O)[O-]	i	i	i	i	i	x	x
O=C(Nc1nc2ccc(S(=O)(=O)N3CCCC3)cc2s1)c1ccco1	-7.6*	i	i	i	i	0	0
O=C(O)CSCC(=O)Nc1ccc(Br)c(C(F)(F)F)c1	i	i	i	i	i	x	x
NC(=O)c1c(NC(=O)c2ccccc2)sc2c1CCN(Cc1ccccc1)C2	i	i	i	i	i	x	x
CON(C)c1nc(C2CCCCC2)c2cc(C)ccc2n1	i	i	i	i	i	x	x
O=C(Nc1ccccc1C(=O)O)c1cc(S(=O)(=O)N2CCCCCC2)ccc1Cl	-8.4*	i	i	i	i	0	0
Cc1cccc(NC(=S)N2CCCN(c3ncccc3[N+](=O)[O-])CC2)c1	i	i	i	i	i	x	x
c1ccc(Cn2c(-c3ccccc3)c[n+]3c2SCCC3)cc1	-11*	i	i	i	i	92*	89*
COc1cc(/C=C/C(=O)c2ccc(NS(=O)(=O)c3ccc(C)cc3)cc2)cc(OC)c1O	i	i	i	i	i	x	x
CC(C)Oc1cccc(C(=O)NC(=S)Nc2ccc(N3CCN(C)CC3)cc2)c1	-11*	i	i	i	i	92*	93*
Cn1ccnc1CN1CCN(C(=O)c2cc(COc3ccc(F)c(F)c3)on2)CC1	i	i	i	i	i	x	x
COc1ccc(S(=O)(=O)N2CCC(C(=O)N[C@@H](C)C(=O)NCc3ccncc3)CC2)cc1	i	i	i	i	i	x	x
CN1CCCN(C(=O)CC(c2ccccc2)c2ccccc2)CC1	-8.1*	i	i	i	i	88*	47*
